According to ChEMBL document CHEMBL1121371, “Antihypertensive 5,6-diarylpyridazin-3-ones” (1980):
The source made the active and inactive calls. The rule behind the calls is not given here.

Test system: Rattus norvegicus
Assay: Antihypertensive activity in spontaneously hypertensive rats was measured as average blood pressure at 10 mg/kg, p.o. before predose
Type: functional
Details: route oral
Procedure, shortened: (§1)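 Spontaneously hypertensive rats aged 12 to 16 weeks, in groups of five with systolic pressure of 170 mmHg or more. Oral dosing as a solution or suspension in 0.25% methylcellulose, 5 mL/kg, with a vehicle control group. Tail-cuff systolic pressure was read predose and 4 and 24 h after each of two doses. Values were compared with predose by Student's t test.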

Question: How did the BP turn out when `CC(=O)c1c(-c2ccc(Cl)cc2)c(-c2ccc(Cl)cc2)nn(CCN2CCCC2)c1=O` was run?
Answer: 208 mmHg

Test system: Rattus norvegicus
Assay: Antihypertensive activity in spontaneously hypertensive rats was measured as average blood pressure at 50 mg/kg, p.o. before predose
Type: functional
Details: route oral
Procedure, shortened: as §1

Question: How did the BP turn out when `N=C(N)NCCN1CCCCCCC1` [GUANETHIDINE] was run?
Answer: 187 mmHg

Test system: Rattus norvegicus
Assay: Antihypertensive activity in spontaneously hypertensive rats was measured as average blood pressure at 50 mg/kg, p.o. after 4 hours of postdose-1
Type: functional
Details: route oral
Procedure, shortened: as §1

Question: With `N=C(N)NCCN1CCCCCCC1` [GUANETHIDINE] as the compound, how does the BP read?
Answer: 154 mmHg

Test system: Rattus norvegicus
Assay: Antihypertensive activity in spontaneously hypertensive rats was measured as average blood pressure at 50 mg/kg, p.o. after 4 hours of postdose-2
Type: functional
Details: route oral
Procedure, shortened: as §1

Question: How did the BP turn out when `N=C(N)NCCN1CCCCCCC1` [GUANETHIDINE] was run?
Answer: 138 mmHg

Test system: Rattus norvegicus
Assay: Antihypertensive activity in spontaneously hypertensive rats was measured as average blood pressure at 10 mg/kg, p.o. after 24 hours of postdose-1
Type: functional
Details: route oral
Procedure, shortened: as §1

Question: Which BP does the source give for `CC(=O)c1c(-c2ccc(Cl)cc2)c(-c2ccc(Cl)cc2)nn(CCN2CCCC2)c1=O` here?
Answer: 204 mmHg

Test system: Rattus norvegicus
Assay: Antihypertensive activity in spontaneously hypertensive rats was measured as average blood pressure at 10 mg/kg, p.o. after 24 hours of postdose-2
Type: functional
Details: route oral
Procedure, shortened: as §1

Question: How did the BP turn out when `CC(=O)c1c(-c2ccc(Cl)cc2)c(-c2ccc(Cl)cc2)nn(CCN2CCCC2)c1=O` was run?
Answer: 207 mmHg

Organism: Rattus norvegicus
Assay: Antihypertensive activity in spontaneously hypertensive rats was measured as decrease in heart rate; (-)=decreased heart rate
Type: functional, organism-based
Details: not given

Question: Which BP does the source give for `CC(=O)c1c(-c2ccc(Cl)cc2)c(-c2ccc(Cl)cc2)nn(CCN2CCCC2)c1=O` here?
Answer: inactive

Test system: Rattus norvegicus
Assay: Antihypertensive activity in spontaneously hypertensive rats was measured as average blood pressure at 10 mg/kg, p.o. after 4 hours of postdose-1.
Type: functional
Details: route oral
Procedure, shortened: as §1

Question: How did the BP turn out when `CC(=O)c1c(-c2ccc(Cl)cc2)c(-c2ccc(Cl)cc2)nn(CCN2CCCC2)c1=O` was run?
Answer: 205 mmHg

Test system: Rattus norvegicus
Assay: Antihypertensive activity in spontaneously hypertensive rats was measured as average blood pressure at 10 mg/kg, p.o. after 4 hours of postdose-2
Type: functional
Details: route oral
Procedure, shortened: as §1

Question: For `CC(=O)c1c(-c2ccc(Cl)cc2)c(-c2ccc(Cl)cc2)nn(CCN2CCCC2)c1=O`, which BP is on record?
Answer: 202 mmHg

Test system: Rattus norvegicus
Assay: Antihypertensive activity in spontaneously hypertensive rats was measured as average blood pressure at 100 mg/kg, p.o. after 24 hours of postdose-1.
Type: functional
Details: route oral
Procedure, shortened: as §1

Question: Which BP does the source give for `CC(=O)c1c(-c2ccc(Cl)cc2)c(-c2ccc(Cl)cc2)nn(CCN2CCCC2)c1=O` here?
Answer: 138 mmHg

Test system: Rattus norvegicus
Assay: Antihypertensive activity in spontaneously hypertensive rats was measured as average blood pressure at 100 mg/kg, po after 24 hours of postdose-2
Type: functional
Details: not given
Procedure, shortened: as §1

Question: With `CC(=O)c1c(-c2ccc(Cl)cc2)c(-c2ccc(Cl)cc2)nn(CCN2CCCC2)c1=O` as the compound, how does the BP read?
Answer: 146 mmHg

Test system: Rattus norvegicus
Assay: Antihypertensive activity in spontaneously hypertensive rats was measured as average blood pressure at 25 mg/kg, p.o. after 24 hours of postdose-1
Type: functional
Details: route oral
Procedure, shortened: as §1

Question: With `N=C(N)NCCN1CCCCCCC1` [GUANETHIDINE] as the compound, how does the BP read?
Answer: 181 mmHg

Test system: Rattus norvegicus
Assay: Antihypertensive activity in spontaneously hypertensive rats was measured as average blood pressure at 25 mg/kg, p.o. after 24 hours of postdose-2
Type: functional
Details: route oral
Procedure, shortened: as §1

Question: With `N=C(N)NCCN1CCCCCCC1` [GUANETHIDINE] as the compound, how does the BP read?
Answer: 183 mmHg

Test system: Rattus norvegicus
Assay: Antihypertensive activity in spontaneously hypertensive rats was measured as average blood pressure at 25 mg/kg, po after 4 hours of postdose-1
Type: functional
Details: not given
Procedure, shortened: as §1

Question: For `N=C(N)NCCN1CCCCCCC1` [GUANETHIDINE], which BP is on record?
Answer: 163 mmHg

Test system: Rattus norvegicus
Assay: Antihypertensive activity in spontaneously hypertensive rats was measured as average blood pressure at 25 mg/kg, p.o. after 4 hours of postdose-2
Type: functional
Details: route oral
Procedure, shortened: as §1

Question: `N=C(N)NCCN1CCCCCCC1` [GUANETHIDINE] was tested. Which BP did it give?
Answer: 163 mmHg

Test system: Rattus norvegicus
Assay: Antihypertensive activity in spontaneously hypertensive rats was measured as average blood pressure at 25 mg/kg, p.o. before predose
Type: functional
Details: route oral
Procedure, shortened: as §1

Question: With `N=C(N)NCCN1CCCCCCC1` [GUANETHIDINE] as the compound, how does the BP read?
Answer: 194 mmHg

Test system: Rattus norvegicus
Assay: Antihypertensive activity in spontaneously hypertensive rats was measured as average blood pressure at 30 mg/kg, p.o. after 24 hours of postdose-1
Type: functional
Details: route oral
Procedure, shortened: as §1

Question: With `CC(=O)c1c(-c2ccc(Cl)cc2)c(-c2ccc(Cl)cc2)nn(CCN2CCCC2)c1=O` as the compound, how does the BP read?
Answer: 187 mmHg

Test system: Rattus norvegicus
Assay: Antihypertensive activity in spontaneously hypertensive rats was measured as average blood pressure at 30 mg/kg, p.o. after 24 hours of postdose-2
Type: functional
Details: route oral
Procedure, shortened: as §1

Question: With `CC(=O)c1c(-c2ccc(Cl)cc2)c(-c2ccc(Cl)cc2)nn(CCN2CCCC2)c1=O` as the compound, how does the BP read?
Answer: 199 mmHg

Test system: Rattus norvegicus
Assay: Antihypertensive activity in spontaneously hypertensive rats was measured as average blood pressure at 30 mg/kg, po after 4 hours of postdose-1.
Type: functional
Details: not given
Procedure, shortened: as §1

Question: How did the BP turn out when `CC(=O)c1c(-c2ccc(Cl)cc2)c(-c2ccc(Cl)cc2)nn(CCN2CCCC2)c1=O` was run?
Answer: 200 mmHg

Test system: Rattus norvegicus
Assay: Antihypertensive activity in spontaneously hypertensive rats was measured as average blood pressure at 30 mg/kg, p.o. after 4 hours of postdose-2
Type: functional
Details: route oral
Procedure, shortened: as §1

Question: With `CC(=O)c1c(-c2ccc(Cl)cc2)c(-c2ccc(Cl)cc2)nn(CCN2CCCC2)c1=O` as the compound, how does the BP read?
Answer: 191 mmHg

Test system: Rattus norvegicus
Assay: Antihypertensive activity in spontaneously hypertensive rats was measured as average blood pressure at 30 mg/kg, p.o. before predose
Type: functional
Details: route oral
Procedure, shortened: as §1

Question: For `CC(=O)c1c(-c2ccc(Cl)cc2)c(-c2ccc(Cl)cc2)nn(CCN2CCCC2)c1=O`, which BP is on record?
Answer: 212 mmHg

Test system: Rattus norvegicus
Assay: Antihypertensive activity in spontaneously hypertensive rats was measured as average blood pressure at 50 mg/kg, p.o. after 24 hours of postdose-1
Type: functional
Details: route oral
Procedure, shortened: as §1

Question: How did the BP turn out when `N=C(N)NCCN1CCCCCCC1` [GUANETHIDINE] was run?
Answer: 166 mmHg

Test system: Rattus norvegicus
Assay: Antihypertensive activity in spontaneously hypertensive rats was measured as average blood pressure at 50 mg/kg, p.o. after 24 hours of postdose-2
Type: functional
Details: route oral
Procedure, shortened: as §1

Question: Which BP does the source give for `N=C(N)NCCN1CCCCCCC1` [GUANETHIDINE] here?
Answer: 146 mmHg

Test system: Rattus norvegicus
Assay: Antihypertensive activity in spontaneously hypertensive rats was measured as average blood pressure at 100 mg/kg, p.o. after 4 hours of postdose-1
Type: functional
Details: route oral
Procedure, shortened: as §1

Question: Which BP does the source give for `CC(=O)c1c(-c2ccc(Cl)cc2)c(-c2ccc(Cl)cc2)nn(CCN2CCCC2)c1=O` here?
Answer: 155 mmHg

Test system: Rattus norvegicus
Assay: Antihypertensive activity in spontaneously hypertensive rats was measured as average blood pressure at 100 mg/kg, p.o. after 4 hours of postdose-2
Type: functional
Details: route oral
Procedure, shortened: as §1

Question: How did the BP turn out when `CC(=O)c1c(-c2ccc(Cl)cc2)c(-c2ccc(Cl)cc2)nn(CCN2CCCC2)c1=O` was run?
Answer: 142 mmHg

Test system: Rattus norvegicus
Assay: Antihypertensive activity in spontaneously hypertensive rats was measured as average blood pressure at 100 mg/kg, p.o. before predose
Type: functional
Details: route oral
Procedure, shortened: as §1

Question: How did the BP turn out when `CC(=O)c1c(-c2ccc(Cl)cc2)c(-c2ccc(Cl)cc2)nn(CCN2CCCC2)c1=O` was run?
Answer: 192 mmHg
